Several values for one entry are separate records, joined by “and”; a condition that tells them apart may be missing. Identical values can stand only once. The campaign covered roughly 360,000 compounds. About 740 (0.21%) were called active.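 The calls were made as follows: active = mean lysis activity across replicates of at least 80%, whatever share of replicates individually reach that level; inactive = mean lysis activity below 80%.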 The full list was thinned out, with actives kept by preference. A structure can be active in one record and inactive in another.

The test is described as follows: Cryptococcus neoformans cell lysis inducers, primary screen, AK release luminescence, single concentration (AID 651654). The following applies: C. neoformans lysis, adenylate kinase release luminescence, 4 h; at 15 µM; stronger effect = higher value; normalised: neutral wells 0, clomiphene wells 100. In short, it runs like this: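 Material – Cryptococcus neoformans yeast cells · Quantity – 5 × 10^6 yeast cells/mL · Buffer or medium – YPD medium · Compound – single dose · Timing – 4 h static compound exposure, 37 °C, read 1 h post-reagent · Signal – adenylate kinase release luminescence · Read-out basis – lysis from increased AK signal · Benchmarks – Clomiphene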
With `C[C@H](CO)N1C[C@H](C)[C@@H](CN(C)C(=O)c2cccc(F)c2)Oc2cc(-c3cncnc3)ccc2S1(=O)=O`, the lysis activity is 4.59% (inactive) and 104% (active) and -0.371% (inactive).
Turning to `O=C(C[C@@H]1CC[C@@H]2[C@H](COC[C@H](O)CN2Cc2cccc(-c3ccncc3)c2)O1)N1CCOCC1`, the lysis activity was -0.0585% (inactive).
As for `C[C@@H]1CN([C@@H](C)CO)C(=O)c2cccc(NC(=O)Nc3ccc(C(F)(F)F)cc3)c2O[C@@H]1CN(C)S(=O)(=O)c1ccc(F)cc1`, the lysis activity was 28.4% (inactive).
For `COc1ccc(S(=O)(=O)N(C)C[C@H]2Oc3ccc(NC(=O)Nc4c(C)noc4C)cc3C(=O)N([C@H](C)CO)C[C@H]2C)cc1` the value was -3.44% (inactive); for `CO[C@H]1CN(C)C(=O)c2ccc(NC(=O)C3CC3)cc2OC[C@@H](C)N(Cc2ccc(F)cc2)C[C@@H]1C`, 95.3% (active); for `C[C@@H]1CN([C@H](C)CO)C(=O)CCCn2cc(nn2)CO[C@@H]1CN(C)Cc1ccccc1C(=O)O`, -0.638% (inactive).
As to `C[C@H]1CN([C@@H](C)CO)C(=O)c2cccc(NS(=O)(=O)c3cn(C)cn3)c2O[C@@H]1CN(C)CC1CCCCC1`, the lysis activity is 82.6% (active).
Consider `CCCNC(=O)N1[C@H](CNC(=O)c2cccc(F)c2)[C@H](c2ccccc2)[C@@H]1CO`, for which the lysis activity was -0.391% (inactive).
For the molecule `C[C@@H]1CN([C@H](C)CO)S(=O)(=O)c2ccc(-c3cncnc3)cc2O[C@@H]1CN(C)Cc1ccccn1`, the lysis activity was -14.8% (inactive).
With `Cc1cccc(CN(C)C[C@@H]2OCc3cn(nn3)CCCC(=O)N([C@@H](C)CO)C[C@H]2C)c1`, the lysis activity is -1.37% (inactive).
Take `COc1cccc(S(=O)(=O)N(C)C[C@@H]2Oc3ncc(-c4cccc(C(=O)N(C)C)c4)cc3C(=O)N([C@H](C)CO)C[C@@H]2C)c1`: the lysis activity is 2.06% (inactive).
With `CO[C@@H]1CN(C)C(=O)c2cc(NC(=O)C3CC3)ccc2OC[C@@H](C)N(Cc2ccc(F)cc2)C[C@@H]1C`, the lysis activity is 1.45% (inactive).
With `C[C@@H]1CCCCO[C@H](CN(C)C(=O)Nc2ccc(C(F)(F)F)cc2)[C@@H](C)CN([C@@H](C)CO)C(=O)c2cc(NC(=O)Nc3cccc4ccccc34)ccc2O1`, the lysis activity was -0.038% (inactive).
With `O=C(Nc1ccccc1)c1cc2ccccc2[nH]1`, the lysis activity is -9.41% (inactive).
For the molecule `CO[C@@H]1CN(C)C(=O)c2cc(NC(=O)Nc3cccc(F)c3)ccc2OC[C@H](C)N(C)C[C@@H]1C`, the lysis activity is 98.7% (active).
As for `Cc1ccc(OCC(=O)NC(C)c2ccccc2)cc1C` (configuration not stated), the lysis activity was 204% (active).
Turning to `CO[C@@H](CN(C)C(=O)c1cnccn1)[C@@H](C)CN([C@@H](C)CO)S(=O)(=O)c1ccc(F)cc1`, the lysis activity is 59.1% (inactive).
Regarding `CO[C@@H]1CN(C)C(=O)c2cc(NC(=O)Nc3ccc(F)cc3)ccc2OC[C@@H](C)NC[C@@H]1C`, the lysis activity was -3.48% (inactive).
For `C[C@@H]1CN([C@@H](C)CO)C(=O)c2cc(NS(=O)(=O)c3cn(C)cn3)ccc2O[C@@H](C)CCCCO[C@@H]1CN(C)Cc1ccncc1` the value was -2.55% (inactive).
For `COc1ccc(S(=O)(=O)N(C)C[C@@H]2Oc3ccc(NC(=O)Nc4c(C)noc4C)cc3C(=O)N([C@H](C)CO)C[C@@H]2C)cc1`, the lysis activity is -0.689% (inactive) and -2.77% (inactive).
Turning to `Cc1noc(C)c1S(=O)(=O)Nc1ccc2c(c1)CC(=O)N([C@@H](C)CO)C[C@H](C)[C@@H](CN(C)S(=O)(=O)c1cn(C)cn1)O2`, the lysis activity was 117% (active).
Take `CO[C@H]1CN(C)C(=O)c2cc(NC(=O)Nc3cccc(F)c3)ccc2OC[C@@H](C)N(C)C[C@@H]1C`: the lysis activity is 7.44% (inactive).
As to `C[C@@H]1CN([C@@H](C)CO)S(=O)(=O)c2ccc(C#Cc3ccc(F)cc3)cc2O[C@@H]1CN(C)CC1CC1`, the lysis activity was 0.211% (inactive).
The same measure for `N#C[C@H]1[C@H](c2ccc(-c3ccccc3)cc2)[C@@H](CO)N1C(=O)Cc1ccccc1`: 0.774% (inactive); for `COC(=O)C[C@@H]1CC[C@@H]2[C@H](COc3ccc(NC(=O)Nc4cccc(F)c4)cc3C(=O)N2C)O1`: 5.11% (inactive); for `C[C@@H]1CCCCO[C@H](CN(C)C(=O)NC2CCCCC2)[C@H](C)CN([C@H](C)CO)C(=O)c2cc(NC(=O)c3ccncc3)ccc2O1`: -2.46% (inactive).
Take `C[C@@H]1CN([C@@H](C)CO)C(=O)c2cccc(NC(=O)C3CC3)c2O[C@@H]1CN(C)C`: the lysis activity is 80.7% (active).
For `O=C(C1CCC1)N1CCCCN2[C@H](CO)[C@H](c3ccc(-c4cccc(F)c4)cc3)[C@H]2C1` the value was 4.53% (inactive); for `COc1ccc(NC(=O)N(C)C[C@@H]2OCCCC[C@@H](C)Oc3ccc(NS(=O)(=O)c4c(C)noc4C)cc3C(=O)N([C@H](C)CO)C[C@@H]2C)cc1`, -3% (inactive); for `O=C(C[C@@H]1C[C@@H]2c3cc(NS(=O)(=O)c4ccc(F)cc4)ccc3O[C@@H]2[C@@H](CO)O1)N1CCOCC1`, -1.76% (inactive).
As for `COc1cccc(S(=O)(=O)N2C[C@@H](O)COC[C@H]3O[C@H](CC(=O)N4CCCCC4)CC[C@@H]32)c1`, the lysis activity was 52.9% (inactive).
Consider `CO[C@H]1CN(C)C(=O)c2ccc(NC(=O)Cc3ccccc3)cc2OC[C@@H](C)N(C(C)=O)C[C@H]1C`, for which the lysis activity is 69.9% (inactive).
As for `C[C@@H]1CN([C@@H](C)CO)C(=O)c2cc(NC(=O)CCCN(C)C)ccc2O[C@@H]1CN(C)Cc1ccncc1`, the lysis activity was 5.83% (inactive).
For `O=C(NC[C@@H]1[C@@H](c2ccccc2)[C@H](CO)N1C(=O)C1CCC1)NC1CCCC1` the value was 94.8% (active); for `N#C[C@@H]1[C@@H](c2ccccc2)[C@@H](CO)N1C(=O)Cc1ccccc1`, 116% (active).
In the case of `C/C=C/c1ccc2c(c1)O[C@H](CN(C)C(=O)Nc1ccc(OC)cc1)[C@@H](C)CN([C@H](C)CO)S2(=O)=O`, the lysis activity was -3.44% (inactive).
For `O=C(C[C@@H]1C=C[C@@H](NC(=O)c2ccc3c(c2)OCO3)[C@H](CO)O1)NC1Cc2ccccc2C1` the value was 1.22% (inactive); for `CO[C@@H]1CN(C)C(=O)c2cc(NC(=O)C3CC3)ccc2OC[C@H](C)N(Cc2ccc(F)cc2)C[C@@H]1C`, 0.205% (inactive).
On to `COC(=O)C[C@H]1C[C@H]2c3cc(NC(=O)Nc4ccccc4F)ccc3O[C@H]2[C@H](CO)O1`, for which the lysis activity was 11.5% (inactive).
With `CO[C@@H](CN(C)C(=O)Nc1ccc(F)cc1)[C@H](C)CN(Cc1ccccc1Cl)[C@@H](C)CO`, the lysis activity was 13.4% (inactive).
Consider `C[C@H](CO)N1C[C@H](C)[C@@H](CN(C)Cc2ccccc2C(F)(F)F)OCc2cn(nn2)CCCC1=O`, for which the lysis activity is -8.12% (inactive).
`COc1ccc(CN2[C@@H](CO)[C@@H]3c4ccccc4N(C(=O)Nc4ccccc4)C[C@@H]32)cc1`: the lysis activity was 0.269% (inactive).
As for `C[C@H](CO)N1C[C@H](C)[C@H](CN(C)C)Oc2ncc(C#Cc3ccc(F)cc3)cc2C1=O`, the lysis activity is 5.93% (inactive) and 8.34% (inactive).
In the case of `CO[C@@H]1CN(C)C(=O)c2cc(NC(=O)c3ccccc3)ccc2OC[C@@H](C)N(C(C)=O)C[C@@H]1C`, the lysis activity is -6.13% (inactive).
`C/C=C/c1ccc([C@H]2[C@@H](CO)N(C(C)=O)[C@H]2CN(C)S(C)(=O)=O)cc1`: the lysis activity is -1.56% (inactive).
As to `Cc1noc(C)c1NC(=O)N(C)C[C@@H]1Oc2ccc(NC(=O)Nc3cccc4ccccc34)cc2CC(=O)N([C@@H](C)CO)C[C@H]1C`, the lysis activity was 41.1% (inactive).
Take `C[C@H]1CCCCO[C@H](CN(C)S(=O)(=O)c2cn(C)cn2)[C@@H](C)CN([C@@H](C)CO)C(=O)c2cc(NC(=O)C3CCCCC3)ccc2O1`: the lysis activity is -1.38% (inactive).
Take `C[C@H](CO)N1C[C@H](C)[C@@H](CN(C)Cc2ccc(Oc3ccccc3)cc2)Oc2cc(-c3ccncc3)ccc2S1(=O)=O`: the lysis activity is -0.269% (inactive).
As to `C[C@@H]1CCCCO[C@H](CN(C)C(=O)NC2CCCCC2)[C@@H](C)CN([C@H](C)CO)C(=O)c2cc(NS(C)(=O)=O)ccc2O1`, the lysis activity was 3.91% (inactive).
For `COCC(=O)N(C)C[C@H]1Oc2cc(C#C[C@@H](C)O)ccc2S(=O)(=O)N([C@H](C)CO)C[C@H]1C`, the lysis activity was 9.52% (inactive).
As for `COc1cccc(S(=O)(=O)N2C[C@@H](O)COC[C@@H]3O[C@H](CC(=O)N4CCN(C)CC4)CC[C@H]32)c1`, the lysis activity was 86.2% (active).
For `C[C@H]1CN([C@@H](C)CO)C(=O)c2cc(NC(=O)Cn3cnnn3)ccc2O[C@H]1CN(C)Cc1ccc(C(=O)O)cc1` the value was -7.7% (inactive).
As for `C[C@H](CO)N1C[C@H](C)[C@H](CN(C)C)Oc2c(NC(=O)C3CCOCC3)cccc2C1=O`, the lysis activity was -4.63% (inactive).
In the case of `O=C(C[C@@H]1CC[C@H](NC(=O)Nc2ccc(F)cc2)[C@H](CO)O1)NCc1ccccn1`, the lysis activity was -0.684% (inactive).
For `C[C@@H]1CN([C@@H](C)CO)S(=O)(=O)c2ccc(C#Cc3ccc(F)cc3)cc2O[C@H]1CN(C)C(=O)NC1CCCC1`, the lysis activity was 81.9% (active).
Regarding `C[C@@H]1CN([C@@H](C)CO)C(=O)c2cc(NC(=O)Nc3ccc(F)cc3)ccc2O[C@H]1CN(C)CC1CCCCC1`, the lysis activity is -0.073% (inactive).
Take `C[C@H](CO)N1C[C@H](C)[C@H](CN(C)C(=O)c2ccccc2)OCCCC[C@H](C)Oc2ccc(N(C)C)cc2C1=O`: the lysis activity is 1.62% (inactive).
For `COc1ccccc1NC(=O)N[C@H]1CC[C@H](CCn2cc(-c3cccnc3)nn2)O[C@@H]1CO` the value was -0.992% (inactive); for `COCC(=O)Nc1ccc2c(c1)OC[C@H](C)N(C(=O)Cc1ccccn1)C[C@H](C)[C@@H](OC)CN(C)C2=O`, 6.59% (inactive).
For `C[C@H]1CN([C@@H](C)CO)C(=O)c2cc(NC(=O)Nc3ccc4c(c3)OCO4)ccc2O[C@@H]1CN(C)CC1CCCCC1` the value was 81.3% (active); for `C[C@H]1CN([C@@H](C)CO)C(=O)c2cccc(NC(=O)C3CCOCC3)c2O[C@@H]1CN(C)C`, -5.09% (inactive).
